Source: PubChem
Most compounds without a hit are left out; they make up all but 2.7% or so of the library.
MC4R antag cAMP – MC4R antagonists of cAMP signaling, primary screen, cell-based, TR-FRET, antagonist arm of biased-ligand search | Melanocortin receptor 4 (Homo sapiens), P32245 | MC4R-expressing cells, MTII-stimulated cAMP, LANCE TR-FRET | inhibition, % at 6.5 µM | 0.48% of 360,000 active;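 active = inhibition above its plate's cutoff, the mean of tested wells on that plate plus 3 SD, cut at about 29% in these data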;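 also: 0% = Melanotan II alone and 100% = Melanotan II plus saturating MCL0020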
Target sequence (P32245 whole entry, looked up): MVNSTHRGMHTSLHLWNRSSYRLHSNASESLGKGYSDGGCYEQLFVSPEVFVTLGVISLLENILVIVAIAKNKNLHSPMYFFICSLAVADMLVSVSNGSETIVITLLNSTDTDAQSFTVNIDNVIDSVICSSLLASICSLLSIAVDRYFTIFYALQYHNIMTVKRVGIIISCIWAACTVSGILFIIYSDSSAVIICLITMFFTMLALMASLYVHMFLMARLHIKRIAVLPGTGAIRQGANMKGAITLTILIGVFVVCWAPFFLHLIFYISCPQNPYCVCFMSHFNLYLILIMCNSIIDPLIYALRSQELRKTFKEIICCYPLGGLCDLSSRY
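System – human MC4R-expressing U2OS cells · Also added – Melanotan II · Dosing – one concentration, 6.5 µM nominal · Timing – 30-min compound, 1-h challenge, 1-h detection, room temperature · Measured by – Eu-cAMP/anti-cAMP TR-FRET, emission 671 nm · Replicates – singlicate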
PREPL inhibitor – PREPL enzyme inhibitors, primary screen, biochemical, fluorescence polarization. 0.68% of 320,000 active. recombinant PREPL, fluorescence polarization activity-based probe. Prolyl endopeptidase-like (Homo sapiens), Q4J6C6. inhibition, % at 5.96 µM. AID 2751, 2010; in the data active = inhibition above about 43%;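 also: 0% = enzyme with DMSO and 100% = wells lacking enzyme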
MC4R barr agon – MC4R agonists recruiting beta-arrestin, primary screen, cell-based, luminescence, agonist arm of biased-ligand search. U2OS MC4R beta-arrestin complementation; percent of melanotan II response, DMSO zero. activation, % at 8.9 µM. 0.98% of 360,000 active. AID 540308, 2011;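 active = activation above a per-plate cutoff, the mean activation of sample wells on that plate plus 3 SD, cut at about 8% in these data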
HTR2A ag – mouse Htr2a agonists via beta-arrestin recruitment, primary screen, cell-based, luminescence | CHO-K1 mHTR2A beta-arrestin complementation; percent of 30 µM serotonin response | 0.66% of 360,000 active | activation, % at 7.6 µM | AID 624169, 2012;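 active = activation above a run cutoff, the mean activation of all tested compounds plus 3 SD, cut at about 14% in these data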;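 also: 0% = plate median of compound wells and 100% = 30 µM serotonin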
NTR1 agonist – agonists of human NTR1, primary screen, imaging, U2OS cells, beta-arrestin-GFP, high content; 0.17% of 330,000 active; NTR1-U2OS beta-arrestin-GFP spot imaging, agonist mode; AID 493036, 2011; Neurotensin receptor type 1 (Homo sapiens), P30989; activation, % at 20 µM;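 active = activation at or above 40% of the spot to cytoplasm intensity ratio, with at least 20 cells analyzed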;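 also: 0% = DMSO without peptide and 100% = 100 nM NTR1 peptide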
Target sequence (P30989 whole entry, looked up): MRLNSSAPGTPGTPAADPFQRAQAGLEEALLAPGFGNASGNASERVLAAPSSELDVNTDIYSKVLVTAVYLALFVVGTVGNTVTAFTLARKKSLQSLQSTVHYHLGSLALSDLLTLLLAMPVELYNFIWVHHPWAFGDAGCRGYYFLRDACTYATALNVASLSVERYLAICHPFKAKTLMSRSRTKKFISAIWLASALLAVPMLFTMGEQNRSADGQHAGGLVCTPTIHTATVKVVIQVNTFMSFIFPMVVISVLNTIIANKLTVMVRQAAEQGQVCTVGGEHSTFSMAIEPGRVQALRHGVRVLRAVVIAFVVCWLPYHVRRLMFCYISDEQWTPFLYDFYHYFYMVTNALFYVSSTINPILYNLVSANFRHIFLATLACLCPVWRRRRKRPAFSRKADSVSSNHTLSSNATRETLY
Lipid droplet – inhibitors of hepatocyte lipid droplet formation, primary screen, imaging, high-throughput imaging, BODIPY stain; AML12 mouse hepatocytes, oleate lipid droplets; inhibition, % at 6.5 µM; 0.4% of 240,000 active; AID 1656, 2009;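 active = lipid droplet intensity inhibited by at least 50%, with more than 500 cells counted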
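Test system: AML12 hepatocytes (mouse); reagent: oleate loading, 100 µM; dosing: one dose, 6.5 µM compound; incubation: overnight exposure; signal: fluorescence imaging, 20x objective, two fields per well; read-out basis: % inhibition of corrected integrated BODIPY droplet signal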
NTR1 ag conf – NTR1 agonists, single-dose retest, confirmation, imaging, U2OS cells, beta-arrestin-GFP, single concentration | shares compounds with NTR1 agonist | NTR1-U2OS beta-arrestin-GFP translocation imaging | activation, % at 20 µM | 38% of 480 active;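 active = mean activation at 20 µM of at least 40%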;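 also: 0% = DMSO without peptide and 100% = 100 nM NTR1 peptide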
U2OS cAMP counter – nonselective cAMP signaling inhibitors, parental cells, counter-screen for MC4R biased antagonist project, cell-based, TR-FRET, U2OS, forskolin, triplicate. shares compounds with MC4R antag cAMP. LANCE TR-FRET. inhibition, % at 6.5 µM. AID 602193, 2012. 26% of 1,600 active;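 active = mean inhibition over triplicates above the low-control well mean plus 3 SD, set per campaign, cut at about 13% in these data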;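 also: signal is single emission at 671 nm which falls as cellular cAMP rises; 0% = forskolin-stimulated wells and 100% = buffer without forskolin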
MC4R cAMP antag – MC4R cAMP antagonists, retest, confirmation, cell-based, TR-FRET; inhibition, % at 6.5 µM; MC4R-expressing cells, MTII-stimulated cAMP; shares compounds with MC4R antag cAMP; 27% of 1,600 active; in the data active = inhibition above about 29%;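 also: 0% = agonist stimulated wells alone and 100% = agonist stimulated wells plus saturating reference antagonist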
MC4R barr ag – MC4R beta-arrestin agonists, retest, confirmation, cell-based, luminescence, U2OS; shares compounds with MC4R barr agon; 31% of 2,400 active; AID 602192, 2012; activation, % at 8.9 µM; U2OS MC4R beta-arrestin recruitment; scaled DMSO 0%, Melanotan II 100%;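 active = mean activation across replicates above the hit cutoff set in the earlier primary screen, cut at about 8% in these data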
MOR DOR agonist – agonists of MOR-DOR heterodimerization, counter-screen for MC4R biased agonist project, cell-based, luminescence | AID 602194, 2012 | U2OS PathHunter beta-arrestin, beta-gal luminescence; percent of deltorphin B response, DMSO zero | activation, % at 9.2 µM | shares compounds with MC4R barr agon | 5.8% of 2,400 active;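 active = mean activation across replicates exceeds the hit threshold derived in the earlier primary screen, cut at about 18% in these data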;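 also: 100% = deltorphin B at 0.9 µM final and 0% = DMSO alone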
* = called active by the depositor; x = not tested or not shown.

SMILES	MC4R antag cAMP	PREPL inhibitor	MC4R barr agon	HTR2A ag	NTR1 agonist	Lipid droplet	NTR1 ag conf	MC4R barr ag	MOR DOR agonist	others
N#Cc1c(N)nc(SCC(=O)C23CC4CC(CC(C4)C2)C3)c(C#N)c1-c1ccc(Cl)cc1	15.7	15.8	4.4	2.8	1.3	3.3	x	x	x
Cc1ccc(CN2CCC(c3cc(-c4ccc(Cl)cc4)n[nH]3)CC2)cc1	2.4	-0.9	10.5*	-0.5	60.9*	-1.8	6.4	19.1*	10.4
CCCOc1ccc(C(=O)c2ccccc2C(=O)OC2CCOC2=O)cc1OCCC (configuration not stated)	30.5*	7.9	-1.3	3.5	44.5*	x	46.5*	x	x	U2OS cAMP counter=12.4;MC4R cAMP antag=25.4
Cc1cccc(C(=O)Oc2ccc(/C=N/NC(=O)c3ccc(O)cc3)cc2)c1	0.4	x	16.3*	-2.1	53.0*	-4.2	13.9	5.6	3.4
CCC1(C)Cc2ccccc2-c2nc[nH]c(=O)c21 (configuration not stated)	0.5	-2.4	1.0	-0.6	0.9	-7.2	x	x	x
NC(=S)N/N=C/c1ccccc1OCCSc1ccc(Cl)cc1	-13.2	-23.5	11.1*	0.3	43.0*	11.1	26.6	1.2	5.7
C[C@H](CO)N1C[C@H](C)[C@@H](CN(C)S(=O)(=O)c2ccc(F)cc2)Oc2ccc(NC(=O)Cc3ccccc3)cc2C1=O	1.3	21.4	-1.9	1.4	-1.5	x	x	x	x
CC(C)C(=O)Nc1nc2c(c(=O)[nH]1)CCCC2	-5.7	1.4	-1.7	2.8	-0.9	3.0	x	x	x
O=C(c1ccc(Br)cc1)C(CN1CCOCC1)c1ccccc1 (configuration not stated)	41.0*	4.3	1.5	-4.0	59.7*	2.7	71.0*	x	x	U2OS cAMP counter=8.6;MC4R cAMP antag=22.0
CCN(CC)C(=O)CSc1nc2cc3c(cc2c(=O)n1CCCC(=O)NCc1ccc(OC)cc1)OCO3	1.4	-33.5	-1.2	-2.0	0.8	-47.0	x	x	x
CCCCCCCCCn1c2c(c(=N)c3c1CCC3)CCCC2	-1.3	x	13.4*	-2.1	71.8*	-160.8	79.1*	6.2	6.8
COc1cc(O)c(CC=C(C)C)c(O)c1C(=O)CCc1ccc(O)cc1	-3.9	0.9	36.1*	2.1	55.4*	0.2	27.9	32.1*	5.5
CC(C)CNc1nc(N)c([N+](=O)[O-])c(N2CCCCCC2)n1	0.0	0.9	2.0	0.9	6.7	-5.3	x	x	x
COc1cccc(CNC(=S)Nc2ccc3c(c2)c(=O)n(C)n3C)c1	3.1	x	-0.3	-4.9	x	x	x	x	x
O=C(NCCc1ccccc1)C(c1cccs1)N(C(=O)CCl)c1ccc(Cl)cc1 (configuration not stated)	30.5*	-27.7	34.5*	1.3	69.7*	43.4	61.2*	x	x	U2OS cAMP counter=-33.7;MC4R cAMP antag=30.8*
C=C1CCN(c2ccc(C(=O)NCCC)cc2[N+](=O)[O-])CC1	6.1	10.6	0.3	-5.3	-2.6	x	x	x	x
C=C(C)C(=O)OC1(C(F)(F)F)Oc2cc(C)ccc2NC1=O (configuration not stated)	16.7	10.8	-2.8	0.3	4.8	x	x	x	x
C/C(CC(=O)Nc1cccc(Cl)c1Cl)=N\NC(=O)C(=O)N1CCCC1	9.3	1.5	-1.1	2.2	0.4	-15.8	x	x	x
CC1CCN(CCCNC(=O)c2ccc3c(=O)n(Cc4ccc(Cl)cc4)c(=S)[nH]c3c2)CC1	4.0	-26.9	12.5*	-9.9	52.2*	12.6	56.7*	9.9*	8.5
CC1=NNC(=O)/C1=C\c1cn(-c2ccccc2)nc1-c1ccc(Cl)cc1	31.2*	8.6	17.2*	9.4	101.2*	x	78.1*	33.5*	5.6	U2OS cAMP counter=2.0;MC4R cAMP antag=13.6
COc1cc([N+](=O)[O-])ccc1NC(=O)Nc1cnccn1	19.7	0.6	1.4	3.3	-0.2	9.5	x	x	x
Cc1ccc(S(=O)(=O)NC(=O)COc2ccc([N+](=O)[O-])cc2)cc1	2.8	-3.4	-2.5	1.4	-1.1	-8.5	x	x	x
COc1cccc(Nc2nc(C(N)Cc3ccc(F)cc3)cs2)n1 (configuration not stated)	-9.8	x	4.6	3.6	x	x	x	x	x
Cc1ccc2nc(-c3ccc(NC(=O)C(C)Sc4nncs4)cc3)sc2c1 (configuration not stated)	43.1*	-4.4	3.3	3.6	48.6*	x	32.1	x	x	U2OS cAMP counter=1.9;MC4R cAMP antag=18.3
Cc1ccc2nc(-c3ccccc3O)c(Nc3ccc4c(c3)OCCO4)n2c1	-0.3	5.5	5.1	2.5	10.7	-8.5	x	x	x
Nc1c(C(=O)Nc2ccc(S(=O)(=O)N3CCCC3)cc2)sc2nc3ccc(OC(F)(F)F)cc3cc12	16.4	0.8	14.3*	3.1	87.2*	-21.1	21.8	12.5*	14.0
CC(C)c1ccc(/C=N/NC(=O)CN(c2cccc(Cl)c2Cl)S(C)(=O)=O)cc1	-0.4	-15.3	22.1*	-2.0	48.1*	x	39.6	6.0	7.7
CCCCCCSc1cccc(-c2nc3ccc(C)cn3c2NC2CCCCC2)c1	-1.6	7.6	1.0	1.8	6.0	x	x	x	x
Nc1ccccc1C#CC(=O)c1ccccc1	54.0*	2.6	-1.4	3.8	71.2*	-9.4	82.7*	x	x	U2OS cAMP counter=25.9*;MC4R cAMP antag=52.1*
